Bioassay records as filed in PubChem.
In the library only some 27% were active in any assay of this set; here they are far more common.
CYP2C9 activ – human CYP2C9 activators, primary screen, biochemical, luminescence; recombinant CYP2C9, luciferin-H conversion; hits give high values; factor 1 = untreated enzyme, 0 = blocked; activation factor at 5 µM; 1.4% of 96,000 active; AID 1024, 2008;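 active = activation factor of 2 or more for CYP2C9 at a 5 µM dose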
Target sequence (P11712 whole entry, looked up): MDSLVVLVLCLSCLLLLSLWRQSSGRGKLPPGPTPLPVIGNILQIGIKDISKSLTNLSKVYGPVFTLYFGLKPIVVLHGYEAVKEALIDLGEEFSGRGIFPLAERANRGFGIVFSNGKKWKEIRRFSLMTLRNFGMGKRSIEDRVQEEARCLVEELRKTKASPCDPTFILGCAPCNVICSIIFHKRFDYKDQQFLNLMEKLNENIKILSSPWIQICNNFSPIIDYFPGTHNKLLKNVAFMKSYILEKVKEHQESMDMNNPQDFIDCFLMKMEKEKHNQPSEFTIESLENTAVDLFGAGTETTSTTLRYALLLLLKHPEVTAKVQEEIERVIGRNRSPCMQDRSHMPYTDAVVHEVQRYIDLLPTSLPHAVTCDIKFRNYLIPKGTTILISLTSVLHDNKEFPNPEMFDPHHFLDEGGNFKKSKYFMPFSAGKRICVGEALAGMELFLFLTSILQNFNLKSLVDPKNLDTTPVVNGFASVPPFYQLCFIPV
HIV Rev-RRE inh – HIV-1 Rev-RRE binding inhibitors, primary screen, biochemical, FRET, protein-RNA interaction | P05866 | Rev peptide-RRE RNA binding | inhibition, % at 8 µM | 0.79% of 97,000 active | AID 704, 2007;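 active = inhibition above the screen-wide mean plus 3 SD, cut at about 35% in these data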
Target sequence (P05866 whole entry, looked up): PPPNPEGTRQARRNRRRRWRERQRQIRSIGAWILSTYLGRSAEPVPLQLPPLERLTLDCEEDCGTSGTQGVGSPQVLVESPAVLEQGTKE
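Assay system: labelled RRE RNA duplex and labelled Rev peptide / Medium: HEPES pH 7.5 salt buffer with EDTA / Reagent: labelled Rev peptide / Schedule: 5 + 15 min at 25 °C / Signal: FRET, excitation 480 nm, emission 540 nm donor and 671 nm acceptor / Benchmarks: DMSO and neomycin B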
CYP2C19 inhib – blockers of cytochrome P450 2C19 activity – biochemical, luminescence, ADME assay, primary screen. CYP2C19 Supersomes, luciferin-H EGE luminescence, 30 min. inhibition, % at 5 µM. 21% of 96,000 active. AID 778, 2007;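 active = CYP2C19 inhibition above a set limit at 5 µM in the primary screen, cut at about 50% in these data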
Cav32 inh – Cav3.2 calcium influx blockers – cell-based, Fluo-4 calcium fluorescence, FDSS, MLSMR library, primary screen; B-score at 10 µM; 4% of 100,000 active; Voltage-dependent T-type calcium channel subunit alpha-1H (Homo sapiens), O95180; Cav3.2-expressing cells; hits give low values;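 active = single-dose well whose peak fluorescence ratio is a statistical outlier from its plate by either plate-standardised score or position-corrected B-score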
CYP2C9 inhib – blockers of cytochrome P450 2C9 activity – biochemical, luminescence, ADME assay, primary screen; inhibition, % at 5 µM; 20% of 96,000 active; CYP2C9 Supersomes, luciferin-H conversion;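 active = blocking of liver enzyme CYP2C9 beyond about 50% at 5 µM, limit read from the data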
CYP2C19 act – human CYP2C19 activators, primary screen, biochemical, luminescence; recombinant CYP2C19, luciferin-H EGE luminescence; hits give high values; 0 = fully inhibited enzyme, 1 = untreated enzyme; activation factor at 5 µM; 96,000 tested, under 10 active; AID 1025, 2008;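 active = activation factor of at least 2 at 5 µM in the primary screen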
Numbers stand for hits; – = inactive; · = no result given; [ ] = remark or other dose.

SMILES | CYP2C9 activ | HIV Rev-RRE inh | CYP2C19 inhib | Cav32 inh | CYP2C9 inhib | CYP2C19 act
O=C(Cc1ccc(Cl)cc1)Nc1ccc(N2CCN(C(=O)c3ccco3)CC2)c(Cl)c1 | – | – | 92 | – | 97 | –
CC(=O)Oc1ccc(NC(=O)CSc2ccccc2)cc1 | – | – | 69 | – | 53 | –
COc1ccccc1NS(=O)(=O)c1ccc(C(=O)OCC(=O)NCc2ccco2)cc1 | – | – | 83.6 | – | 84.7 | –
COC1Cc2ccccc2N(C(=O)N2CCN(CCO)CC2)c2ccccc21 (stereo not given) | – | – | – | · | – | –
CCSc1nc(N2CCOCC2)c2c(c1C#N)CC(C)(C)N(C)C2 | – | – | 50.8 | – | 87.4 | –
COc1ccc(Cc2nnc(SCc3c(C)noc3C)n2C2CCCCC2)cc1OC | – | – | – | – | – | –
Cc1ccc(S(=O)(=O)/N=C(\Sc2ccccc2)c2ccccc2)cc1 | – | – | – | – | 62.3 | –
CCOc1ccccc1NC(=O)NC1CC2CCCC(C1)N2Cc1nnnn1CCc1ccccc1 (stereo not given) | – | · | 78 | · | 61 | –
CNC(=O)c1ccccc1NC(=O)c1ccc(C)c(S(=O)(=O)N2CCCCC2)c1 | – | – | 69.8 | – | 61.8 | –
N/C(COc1ccccc1)=N\NS(=O)(=O)c1ccccc1 | – | – | – | – | – | –
Cc1nc(CN2CCN(C(=O)c3ccc(C(C)(C)C)cc3)CC2)cs1 | – | – | – | – | – | –
COC(=O)CNC(=O)C1CCCN1C(=O)OC(C)(C)C (stereo not given) | – | – | – | – | – | –
CCOC(=O)N1CC=C2C(C#N)=C(N)C(C#N)(C#N)[C@H](c3ccc(OC(C)C)c(OCC)c3)[C@H]2C1 | – | – | – | – | 74 | –
CCOC(=O)c1c(C)[nH]c(=S)c(C#N)c1-c1ccc(OC)cc1 | – | – | – | – | 78 | –
C=CCOC(=O)c1ccc(-n2cncn2)nc1 | – | – | 80 | – | – | –
CCCOC(=O)c1ccc(-c2c(C)noc2-c2ccc(OC)cc2O)o1 | – | – | 81 | -4.4 | 92 | –
COc1ccc(OC)c(NC(=O)CSc2nc3ccccc3c(=O)n2CCNC(C)=O)c1 | · | – | · | 3.6 | · | ·
CCN(CC)C(=O)CSc1nc(N)c2c3c(sc2n1)CC(C)CC3 (stereo not given) | – | – | 56 | – | 54 | –
COc1ccccc1-c1nn2c(-c3ccc(C(C)(C)C)cc3)nnc2s1 | – | · | – | · | 56 | –
Cc1ccccc1CSc1nc2n(n1)C(c1cccs1)C1=C(CCCC1=O)N2 (stereo not given) | – | – | – | – | 58 | –
Cc1onc(-c2c(F)cccc2Cl)c1C(=O)OCN1C(=O)c2ccccc2C1=O | – | · | 56 | – | – | –
Cc1n[nH]c(C)c1S(=O)(=O)N1CCN(C(=O)c2ccco2)CC1 | – | – | – | – | – | –
COc1ccc(CCN2C(=O)C3C4CC(C5C(C(=O)O)=NOC45)C3C2=O)cc1OC (stereo not given) | – | – | – | – | – | –
Cc1cccc(OCC(=O)Nc2cccc(-c3nnc(-c4ccccc4)o3)c2)c1C | – | – | 74 | – | 90 | –
O=C1CC(Cc2ccc(Cl)cc2)C(=O)N1c1ccncc1 (stereo not given) | · | – | · | – | · | ·
SMILES | CYP2C9 activ | HIV Rev-RRE inh | CYP2C19 inhib | Cav32 inh | CYP2C9 inhib | CYP2C19 act
CCCc1nc(SCC(=O)N2CCc3ccccc32)c2c(C)c(C)sc2n1 | – | – | – | · | 80.3 | –
Cn1c(SCc2cccnc2)nnc1-c1c[nH]c2ccccc12 | – | – | 83 | – | – | –
COc1ccc(S(=O)(=O)n2nc(OC(=O)c3ccc(C)cc3)cc2N)cc1 | – | · | – | – | 81 | –
CCc1ccc(-c2nc(CSCC(=O)N3CCN(c4ncccn4)CC3)c(C)o2)cc1 | – | – | – | · | 75 | –
O=C1NC(=S)N/C1=C/c1cc([N+](=O)[O-])ccc1O | – | 111[fluorescence artefact?] | – | – | – | –
CN(C1CCS(=O)(=O)C1)S(=O)(=O)c1ccc(C2CCCCC2)cc1 (stereo not given) | – | – | – | – | – | –
O=C(CC1CC2CCC1C2)NCc1cccs1 (stereo not given) | – | – | 66 | – | – | –
CCOC(=O)C1=CN(C)C=C(C(=O)OCC)C1c1ccsc1 | – | – | – | – | – | –
CCn1nnnc1-c1ccc(OC)c(S(=O)(=O)Nc2ccc(C)c(C)c2)c1 | – | – | – | · | 62.1 | –
CCCCn1c(NC(C)CC)nc2c1c(=O)[nH]c(=O)n2C (stereo not given) | – | – | – | – | 53 | –
Cc1cc(Nc2nc3ccccc3nc2Cl)n(-c2ccccc2)n1 | – | – | – | – | – | –
Cc1sc(NC(=O)CSc2ncn(-c3ccccc3)n2)nc1-c1ccccc1 | · | – | · | – | · | ·
CCOc1ccc(NS(=O)(=O)c2ccc(OC)c(C)c2)cc1 | – | – | 93 | – | 92 | –
CCOc1cc(C2NC(=O)NC(C)=C2C(=O)OC(C)CC)cc(Br)c1O (stereo not given) | – | – | – | – | – | –
Cc1cc(C)nc(NC(=O)c2c(-c3c(Cl)cccc3Cl)noc2C)n1 | – | – | – | – | – | –
CC(C)Cn1c(N)c(C(=O)COC(=O)c2ccncc2)c(=O)n(C)c1=O | – | – | – | – | 53 | –
COC(=O)CCC(=O)NNC(=O)CCCOc1ccc(Cl)cc1Cl | – | – | – | – | – | –
Cc1ccc(Cn2c(CN3CCOCC3)nc3c2c(=O)n(C)c(=O)n3C)cc1 | · | – | · | – | · | ·
O=C(CSc1nc(-c2ccccc2)cc(=O)[nH]1)N1CCc2ccccc21 | – | – | – | – | 69 | –
CCc1nnc(NC(=O)CSc2ncnc3c2oc2ccccc23)s1 | – | – | – | – | 77 | –
Cc1cccc(C(=O)Oc2ccccc2-c2nnco2)c1 | – | – | – | – | – | –
CCOc1ccc(CNn2nnnc2N)cc1 | – | – | – | – | – | –
COc1ccc(NS(=O)(=O)c2cc(C)ccc2OC)cc1OC | – | – | 82.5 | · | – | –
Cn1c(=O)c2c(nc(NC3CCCCC3)n2CC(=O)C23CC4CC(CC(C4)C2)C3)n(C)c1=O | · | – | · | -5.8 | · | ·
COc1ccccc1CN(Cc1nc2ccccc2c(=O)[nH]1)C(=O)Nc1ccc(C)cc1 | – | – | – | -4.3 | – | –
SMILES | CYP2C9 activ | HIV Rev-RRE inh | CYP2C19 inhib | Cav32 inh | CYP2C9 inhib | CYP2C19 act
O=C(c1cccc(Br)c1)N1CCN(C(=O)c2cccc(Br)c2)CC1 | · | – | · | – | · | ·
CCN1C=C(Cc2cccs2)C2=C(C1)C(c1cccs1)C(C#N)=C(N)O2 (stereo not given) | – | – | – | – | 56.1 | –
COc1ccc(Br)cc1S(=O)(=O)N1CCOCC1 | – | – | – | – | – | –
COc1ccc(-n2c(SCC(=O)Nc3sc4c(c3C#N)CCCC4)nnc2-c2ccccc2OC)cc1 | · | – | · | -6.3 | · | ·
COc1ccccc1-c1cc2nc(C)c(CCC(=O)NC(C)CCc3ccco3)c(C)n2n1 (stereo not given) | – | – | 90.0 | – | 89.0 | –
C=C1CCN([C@@H](CC(C)C)C(=O)NCc2ccco2)S(=O)(=O)c2ccccc21 | · | · | · | – | · | ·
